The values below come from ChEMBL document CHEMBL4308903, “Synthesis of amides from (E)-3-(1-chloro-3,4-dihydronaphthalen-2-yl)acrylic acid and substituted amino acid esters as NorA efflux pump inhibitors of Staphylococcus aureus” (Bioorg Med Chem, 2019).

Molecules are shown by their SMILES. Calls of active or inactive are those of the source. No cut-off for these calls is given here.

Data set [1] addresses T1, Quinolone resistance protein NorA (Staphylococcus aureus) (UniProt P0A0J7).
T1 sequence (whole entry): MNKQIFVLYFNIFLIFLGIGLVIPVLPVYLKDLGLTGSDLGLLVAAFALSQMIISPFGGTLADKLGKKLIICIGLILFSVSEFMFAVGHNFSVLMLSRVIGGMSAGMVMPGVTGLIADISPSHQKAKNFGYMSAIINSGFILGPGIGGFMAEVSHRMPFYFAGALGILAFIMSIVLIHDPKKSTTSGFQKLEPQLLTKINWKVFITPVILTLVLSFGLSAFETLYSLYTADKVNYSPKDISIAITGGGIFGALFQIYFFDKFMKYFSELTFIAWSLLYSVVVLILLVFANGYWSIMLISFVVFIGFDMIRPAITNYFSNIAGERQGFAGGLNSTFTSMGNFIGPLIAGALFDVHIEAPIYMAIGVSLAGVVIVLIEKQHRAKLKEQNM
In words: Inhibition of NorA in Staphylococcus aureus 1199B assessed as minimum concentration required to effectively reduce ciprofloxacin MIC by four fold by broth checkerboard microdilution method. Summed up: (§1)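 Broth checkerboard microdilution in cation-adjusted Mueller–Hinton broth. Compounds tested at seven concentrations (50-0.7 μg/mL) against twofold serial dilutions of ciprofloxacin (32-0.06 μg/mL). MEC is the minimum concentration that lowers the ciprofloxacin MIC fourfold. Piperine and SK-20 served as reference EPIs.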
(Broth dilution looks for growth in wells or tubes with falling amounts of substance.)

Data set [2] has as its target T1, Quinolone resistance protein NorA (Staphylococcus aureus). In words: Inhibition of NorA in Staphylococcus aureus 1199B assessed as reduction in ethidium bromide efflux at 50 uM measured after 5 mins by fluorescence assay relative to control. In outline: (§2)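 SA-1199B grown on tryptone soya agar. Ethidium bromide efflux followed by fluorescence (excitation 530 nm, emission 600 nm) over 5 min with compound at 0–50 μM. Run in triplicate. Percent inhibition calculated from mean values against the no-inhibitor control.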

Data set [3] concerns Staphylococcus aureus. Put plainly: Potentiation of ciprofloxacin-induced antibacterial activity in Staphylococcus aureus 1199 assessed as reduction in ciprofloxacin MIC at 0.8 to 50 ug/ml by broth checkerboard microdilution method relative to control. It counts as functional. Summed up:
as §1

Data set [4] deals with Staphylococcus aureus. In words: Potentiation of ciprofloxacin-induced antibacterial activity in norA-deleted Staphylococcus aureus K1758 assessed as reduction in ciprofloxacin MIC at 0.8 to 50 ug/ml by broth checkerboard microdilution method relative to control. Format: functional. In outline: as §1
Data set [5] has as its system Staphylococcus aureus. Put plainly: Growth inhibition of Staphylococcus aureus 1199 at 50 ug/ml by broth microdilution method. Format: organism-based.
In data set [6] the test system is Staphylococcus aureus. In words: Growth inhibition of norA-deleted Staphylococcus aureus K1758 at 50 ug/ml by broth microdilution method. Format: organism-based. In outline: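 MIC determined by broth microdilution in cation-adjusted Mueller–Hinton broth following CLSI guidelines. MIC is the lowest concentration giving no visible growth.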
Data set [7] addresses T1, Quinolone resistance protein NorA (Staphylococcus aureus). In words: Inhibition of NorA Staphylococcus aureus 1199B assessed as reduction in ethidium bromide efflux at 6.25 to 50 uM measured after 5 mins by fluorescence assay relative to control. In outline:
as §2

Data set [8] has the same target. In words: Inhibition of NorA Staphylococcus aureus 1199B assessed as reduction in ethidium bromide efflux at 6.25 to 50 uM measured at 5 mins interval for 30 mins by fluorescence assay relative to control.
Data set [9] shares this target. Put plainly: Inhibition of NorA in Staphylococcus aureus 1199B assessed as […] at 25 uM measured at 5 mins interval for 60 mins by fluorescence assay relative to control. Particulars: in the assay text read “for 30 mins” for “for 60 mins”. Summed up:
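Ethidium bromide accumulation measured in SA-1199B cells preloaded with ethidium bromide, with compound at 25 μM. Fluorescence gain (excitation 530 nm, emission 600 nm) recorded at 5-min intervals.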

Data set [10] deals with Staphylococcus aureus. Put plainly: Potentiation of ciprofloxacin-induced antibacterial activity in Staphylococcus aureus 1199 assessed as minimum concentration required to effectively reduce ciprofloxacin MIC by four fold by broth checkerboard microdilution method. Format: functional. Particulars: read-out: MEC. In outline: as §1
The target of data set [11] is T1, Quinolone resistance protein NorA (Staphylococcus aureus). In words: Inhibition of NorA in Staphylococcus aureus 1199B assessed as reduction in ethidium bromide efflux at 50 uM measured over 5 mins interval for 30 mins by fluorescence assay relative to control.
Data set [12] shares this target. Put plainly: Inhibition of NorA in Staphylococcus aureus 1199B assessed as assessed as potentiation of ciprofloxacin-induced antibacterial activity by measuring reduction in ciprofloxacin MIC at 25 to 50 ug/ml by broth checkerboard microdilution method relative to control. In outline: as §1
A further data set concerns HepG2. In words: Cytotoxicity against human HepG2 cells assessed as reduction in cell viability at 100 uM after 24 hrs by MTT assay. Format: cell-based. Conditions: hepg2, 24 h. In outline: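 HepG2 monolayer (1×10^6 cells/well) in high-glucose DMEM exposed to 50 and 100 μM in triplicate for 24 h at 37°C, 5% CO2. MTT added, then formazan absorbance read at 570 nm. Percent cytotoxicity calculated against tamoxifen positive control (10 and 20 µg/mL) and untreated healthy cells.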
Background: Tetrazolium dyes change colour on reduction, which living cells bring about.

The inhibition is the relative decrease from the control value, in per cent. With `COC(=O)[C@H](Cc1ccccc1)NC(=O)/C=C/C1=C(Cl)c2ccccc2CC1`, the MEC in [1] was 12.5 µg/mL. For the same compound, the inhibition in [2] is 48%. Moreover, the “fold change (FC)” value in the data set on Staphylococcus aureus [3] and in the data set on Staphylococcus aureus [4] was 0 in each case. Also, the “growth inhibition (GI)” value in the data set with Staphylococcus aureus [5] and with Staphylococcus aureus [6] was “Non-Toxic” throughout.

Consider `COC(=O)CC1(NC(=O)/C=C/C2=C(Cl)c3ccccc3CC2)CCCCC1`, for which the MEC in data set [1] is over 50 µg/mL. In addition, the “fold change (FC)” value in the data set on Staphylococcus aureus [3] and in the data set with Staphylococcus aureus [4] was 0 throughout. Besides, the “growth inhibition (GI)” value in the data set with Staphylococcus aureus [5] and in the data set on Staphylococcus aureus [6] was “Non-Toxic” each time.

Turning to `COC(=O)[C@H]1CCCN1C(=O)/C=C/C1=C(Cl)c2ccccc2CC1`, in data set [1], the MEC worked out at 12.5 µg/mL. The inhibition in [2] stood at 52.6%. Moreover, the “fold change (FC)” value with Staphylococcus aureus [3] and in the data set on Staphylococcus aureus [4] was 0 each time. Moreover, the “growth inhibition (GI)” value in the data set with Staphylococcus aureus [5] and in the data set with Staphylococcus aureus [6] was “Toxic” each time.

Turning to `COC(=O)CCNC(=O)/C=C/C1=C(Cl)c2ccccc2CC1`, the MEC in data set [1] was determined as 25 µg/mL. The “fold change (FC)” value in the data set on Staphylococcus aureus [3] and in the data set with Staphylococcus aureus [4] was 0 each time. For the same compound, the “growth inhibition (GI)” value with Staphylococcus aureus [5] and in the data set on Staphylococcus aureus [6] was “Non-Toxic” in each case.

`COC(=O)[C@@H](NC(=O)/C=C/C1=C(Cl)c2ccccc2CC1)C(C)C`: the MEC in data set [1] stood at 3.12 µg/mL. For the same compound, the inhibition in data set [2] and in [7] was 67.2% each time. Also, the results for the “fold change (FC)” value in the data set on Staphylococcus aureus [3] and with Staphylococcus aureus [4] were 2 and 0, respectively. For the same compound, the “growth inhibition (GI)” value in the data set with Staphylococcus aureus [5] and with Staphylococcus aureus [6] was “Non-Toxic” in each case.

Regarding `COC(=O)[C@H]1[C@H]2C[C@@H]3c4[nH]c5cc(OC)ccc5c4CCN3C[C@H]2C[C@@H](OC(=O)c2cc(OC)c(OC)c(OC)c2)[C@@H]1OC` [RESERPINE], the “fold change (FC)” value in the data set on Staphylococcus aureus [3] was 2; with Staphylococcus aureus [4], 0. For the same compound, the inhibition entry in data set [8] and in data set [9] was “Active” throughout. Further, the “growth inhibition (GI)” value with Staphylococcus aureus [5] and in the data set with Staphylococcus aureus [6] was “Non-Toxic” in each case.

In the case of `COC(=O)[C@@H]1CCCN1C(=O)/C=C/C1=C(Cl)c2ccccc2CC1`, the MEC in data set [1] stood at 6.25 µg/mL. Further, the values for the inhibition in data set [2] and in data set [7] were 80.3% and over 80%, respectively. Moreover, the “fold change (FC)” value was determined as 2 with Staphylococcus aureus [3] and 0 in the data set on Staphylococcus aureus [4]. For the same compound, in the data set with Staphylococcus aureus [10], the minimal effective concentration was 50 µg/mL. Moreover, the “growth inhibition (GI)” value in the data set with Staphylococcus aureus [5] and with Staphylococcus aureus [6] was “Non-Toxic” each time.

Take `COC(=O)C(C)(C)NC(=O)/C=C/C1=C(Cl)c2ccccc2CC1`: the MEC in data set [1] came to 12.5 µg/mL. Moreover, in [2], the inhibition came to 41.4%. In addition, the “fold change (FC)” value in the data set on Staphylococcus aureus [3] and with Staphylococcus aureus [4] was 0 each time. Further, the “growth inhibition (GI)” value in the data set with Staphylococcus aureus [5] and with Staphylococcus aureus [6] was “Non-Toxic” in each case.

Regarding `COC(=O)[C@H](Cc1ccc(O)cc1)NC(=O)/C=C/C1=C(Cl)c2ccccc2CC1`, the MEC in [1] stood at 1.5 µg/mL. Further, the inhibition in data set [11] is 85.2%; in data set [8] it was over 80%. Further, the “fold change (FC)” value came out at 4 with Staphylococcus aureus [3], 0 with Staphylococcus aureus [4] and 16 in [12]. Moreover, the Activity entry in the data set on HepG2 is “Non-Toxic”. Besides, the “growth inhibition (GI)” value with Staphylococcus aureus [5] and with Staphylococcus aureus [6] was “Non-Toxic” throughout. In [9], the inhibition result is “Active”.

For the compound `COC(=O)CNC(=O)/C=C/C1=C(Cl)c2ccccc2CC1`, the MEC in [1] was over 50 µg/mL. For the same compound, the “fold change (FC)” value in the data set with Staphylococcus aureus [3] and in the data set with Staphylococcus aureus [4] was 0 throughout. Further, the “growth inhibition (GI)” value in the data set on Staphylococcus aureus [5] and in the data set on Staphylococcus aureus [6] was “Non-Toxic” in each case.

For the compound `COC(=O)[C@H](Cc1c[nH]c2ccccc12)NC(=O)/C=C/C1=C(Cl)c2ccccc2CC1`, the MEC in data set [1] is 1.5 µg/mL. Further, the inhibition in data set [11] was 83.9%; in data set [8] it was over 80%. The “fold change (FC)” value is 4 in the data set on Staphylococcus aureus [3], 0 with Staphylococcus aureus [4] and 16 in [12]. Moreover, the Activity result in the data set with HepG2 is reported as “Non-Toxic”. Also, the “growth inhibition (GI)” value in the data set on Staphylococcus aureus [5] and with Staphylococcus aureus [6] was “Non-Toxic” in each case. Also, the inhibition result in data set [9] was “inactive”.

As to `COC(=O)[C@H](CC(C)C)NC(=O)/C=C/C1=C(Cl)c2ccccc2CC1`, in data set [1], the MEC was 12.5 µg/mL. Also, the inhibition in data set [2] was determined as 56.2%. The “fold change (FC)” value with Staphylococcus aureus [3] came to 2; in the data set on Staphylococcus aureus [4], 0. In addition, the “growth inhibition (GI)” value in the data set with Staphylococcus aureus [5] and in the data set on Staphylococcus aureus [6] was “Non-Toxic” in each case.

Consider `COC(=O)[C@H](C)NC(=O)/C=C/C1=C(Cl)c2ccccc2CC1`, for which the MEC in data set [1] stood at 25 µg/mL. The “fold change (FC)” value in the data set with Staphylococcus aureus [3] and in the data set with Staphylococcus aureus [4] was 0 throughout. The “growth inhibition (GI)” value in the data set on Staphylococcus aureus [5] and with Staphylococcus aureus [6] was “Non-Toxic” in each case.

On to `CC[C@@H](C)[C@H](NC(=O)/C=C/C1=C(Cl)c2ccccc2CC1)C(=O)OC`, for which the MEC in [1] was 12.5 µg/mL. Also, in [2], the inhibition is 58.2%. Moreover, the “fold change (FC)” value in the data set with Staphylococcus aureus [3] turned out to be 2; with Staphylococcus aureus [4], 0. In addition, the “growth inhibition (GI)” value in the data set on Staphylococcus aureus [5] and with Staphylococcus aureus [6] was “Non-Toxic” in each case.

For `COC(=O)CC1(NC(=O)/C=C/C2=C(Cl)c3ccccc3CC2)CCC(C(C)(C)C)CC1` (configuration not stated), in data set [1], the MEC was over 50 µg/mL. For the same compound, the “fold change (FC)” value in the data set with Staphylococcus aureus [3] and in the data set with Staphylococcus aureus [4] was 0 throughout. Further, the “growth inhibition (GI)” value in the data set on Staphylococcus aureus [5] and in the data set on Staphylococcus aureus [6] was “Non-Toxic” throughout.

For the compound `COC(=O)CCCNC(=O)/C=C/C1=C(Cl)c2ccccc2CC1`, the MEC in data set [1] is over 50 µg/mL. Besides, the “fold change (FC)” value with Staphylococcus aureus [3] and in the data set with Staphylococcus aureus [4] was 0 each time. Moreover, the “growth inhibition (GI)” value in the data set with Staphylococcus aureus [5] and in the data set on Staphylococcus aureus [6] was “Non-Toxic” throughout.

As for `CCC(/C=C/C(=O)N1CCCCC1)=C\c1ccc2c(c1)OCO2`, the MEC in data set [1] turned out to be 6.25 µg/mL. Besides, the inhibition in [11] is 68.8%. In addition, the “fold change (FC)” value with Staphylococcus aureus [3] came to 4; in the data set with Staphylococcus aureus [4] it was 0. In addition, the “growth inhibition (GI)” value in the data set on Staphylococcus aureus [5] and in the data set on Staphylococcus aureus [6] was “Non-Toxic” each time.
